What was measured:
[1] = test system: Human immunodeficiency virus 1; experiment: Antiviral activity against Human immunodeficiency virus 1 subtype C isolate 93MW959 infected in human PBMC cells by cell based assay; details: Human immunodeficiency virus 1, subtype C isolate 93MW959, PBMC
[2] = test system: Human immunodeficiency virus 1; experiment: Antiviral activity against Human immunodeficiency virus 1 subtype A isolate 92UG037 infected in human PBMC cells by cell based assay; details: Human immunodeficiency virus 1, subtype A isolate 92UG037, PBMC
[3] = test system: Human immunodeficiency virus 1; experiment: Antiviral activity against Human immunodeficiency virus 1 subtype D isolate 92UG035 infected in human PBMC cells by cell based assay; details: Human immunodeficiency virus 1, subtype D 92UG035, PBMC
[4] = test system: Human immunodeficiency virus 1; experiment: Antiviral activity against Human immunodeficiency virus 1 subtype F isolate 93BR029 infected in human PBMC cells by cell based assay; details: Human immunodeficiency virus 1, subtype F isolate 93BR029, PBMC
[5] = test system: Human immunodeficiency virus 1; experiment: Antiviral activity against Human immunodeficiency virus 1 subtype B isolate JR-CSF infected in human PBMC cells by cell based assay
[6] = test system: Human immunodeficiency virus 1; experiment: Antiviral activity against Human immunodeficiency virus 1 subtype A isolate 92RW020 infected in human PBMC cells by cell based assay; details: Human immunodeficiency virus 1, subtype A isolate 92RW020, PBMC
[7] = test system: Human immunodeficiency virus 1; experiment: Antiviral activity against Human immunodeficiency virus 1 3B infected in human MT4 cells assessed as reduction in virus induced cytopathicity; assay type: functional, organism-based
Method in brief: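 MT4 cells (1.5 × 10^5/ml) infected with HIV-1 IIIB at MOI 0.01 and added to serially diluted compound. Cultures incubated 5 days at 37°C under 5% CO2. Cell viability, as protection from virus-induced killing, read by MTT tetrazolium colorimetry. EC50 reported as median with first to third quartiles over n experiments.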

[8] = test system: Human immunodeficiency virus 1; experiment: Antiviral activity against Human immunodeficiency virus 1 subtype O isolate BCF03 infected in human PBMC cells by cell based assay; details: Human immunodeficiency virus 1, subtype O isolate BCF03, PBMC
[9] = test system: Human immunodeficiency virus 1; experiment: Antiviral activity against Human immunodeficiency virus 1 subtype B isolate WEJO infected in human PBMC cells by cell based assay
[10] = test system: Human immunodeficiency virus 1; experiment: Antiviral activity against Human immunodeficiency virus 1 subtype B isolate 93BR021 infected in human PBMC cells by cell based assay; details: Human immunodeficiency virus 1, subtype B isolate 93BR021, PBMC
MT4 = experiment: Cytotoxicity against human MT4 cells by cell based assay
Method in brief: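 Cytotoxicity in MT4 cells from cell-based assays gave a 50% cytotoxic concentration, reported as a median with first- to third-quartile values over the stated number of experiments.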

[11] = test system: Human immunodeficiency virus 2; experiment: Antiviral activity against Human immunodeficiency virus 2 ROD infected in human MT4 cells assessed as reduction in virus induced cytopathicity; assay type: functional, organism-based; details: Human immunodeficiency virus 2, ISOLATE ROD
Method in brief: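 MT4 cells (1.5 × 10^5/ml) infected with HIV (MOI 0.01) were added to serial compound dilutions and incubated 5 days at 37°C in 5% CO2. Protection from virus-induced cell death was read by MTT tetrazolium colorimetry, giving an EC50 in micromolar.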

[12] = test system: Human immunodeficiency virus 1; experiment: Antiviral activity against Human immunodeficiency virus 1 subtype (H) infected in human MT4 cells assessed as reduction in virus induced cytopathicity; assay type: functional, organism-based
Method in brief: (§1)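 Recombinant viruses were made by recombining patient-derived HIV-1 RT-PR sequences into an RT-PR-deleted HXB2 proviral clone transfected into MT4 cells. Subtype was assigned from PR/RT sequence by Smith-Waterman alignment to HXB2. MT4 cells (1.5 × 10^5/ml) were infected at MOI 0.01 with serially diluted compound for 5 days at 37°C. Viability was read by MTT and EC50 derived.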

[13] = test system: Human immunodeficiency virus 1; experiment: Antiviral activity against Human immunodeficiency virus 1 subtype C isolate 93IN101 infected in human PBMC cells by cell based assay; details: Human immunodeficiency virus 1, subtype C isolate 93IN101, PBMC
[14] = test system: Human immunodeficiency virus 1; experiment: Antiviral activity against Human immunodeficiency virus 1 subtype C infected in human MT4 cells assessed as reduction in virus induced cytopathicity; assay type: functional, organism-based; method in brief: as §1
[15] = test system: Human immunodeficiency virus 1; experiment: Antiviral activity against Human immunodeficiency virus 1 subtype G isolate RU132 infected in human PBMC cells by cell based assay; details: Human immunodeficiency virus 1, subtype G isolate RU132, PBMC
[16] = test system: Human immunodeficiency virus 1; experiment: Antiviral activity against Human immunodeficiency virus 1 subtype G infected in human MT4 cells assessed as reduction in virus induced cytopathicity; assay type: functional, organism-based; method in brief: as §1
[17] = test system: Human immunodeficiency virus 1; experiment: Antiviral activity against Human immunodeficiency virus 1 subtype E isolate CMU08 infected in human PBMC cells by cell based assay; details: Human immunodeficiency virus 1, subtype E isolate CMU08, PBMC
[18] = test system: Human immunodeficiency virus 1; experiment: Antiviral activity against Human immunodeficiency virus 1 subtype F isolate 93BR019 infected in human PBMC cells by cell based assay; details: Human immunodeficiency virus 1, subtype F isolate 93BR019, PBMC
[19] = test system: Human immunodeficiency virus 1; experiment: Antiviral activity against Human immunodeficiency virus 1 subtype D isolate 92UG001 infected in human PBMC cells by cell based assay; details: Human immunodeficiency virus 1, subtype D isolate 92UG001, PBMC
[20] = test system: Human immunodeficiency virus 1; experiment: Antiviral activity against Human immunodeficiency virus 1 subtype G isolate JV1083 infected in human PBMC cells by cell based assay; details: Human immunodeficiency virus 1, subtype G isolate JV1083, PBMC
[21] = test system: Human immunodeficiency virus 1; experiment: Antiviral activity against Human immunodeficiency virus 1 subtype O misolate BCF01 infected in human PBMC cells by cell based assay; details: Human immunodeficiency virus 1, subtype O isolate BCF01, PBMC
[22] = test system: Human immunodeficiency virus 1; experiment: Antiviral activity against Human immunodeficiency virus 1 subtype A isolate 92UG029 infected in human PBMC cells by cell based assay; details: Human immunodeficiency virus 1, subtype A isolate 92UG029, PBMC
[23] = test system: Human immunodeficiency virus 1; experiment: Antiviral activity against Human immunodeficiency virus 1 subtype E isolate 93TH073 infected in human PBMC cells by cell based assay; details: Human immunodeficiency virus 1, subtype E 93TH073, PBMC
[24] = test system: Human immunodeficiency virus 1; experiment: Antiviral activity against Human immunodeficiency virus 1 subtype O isolate BCF02 infected in human PBMC cells by cell based assay; details: Human immunodeficiency virus 1, subtype O isolate BCF02, PBMC
[25] = test system: Human immunodeficiency virus 1; experiment: Antiviral activity against Human immunodeficiency virus 1 subtype A1 infected in human MT4 cells assessed as reduction in virus induced cytopathicity; assay type: functional, organism-based; details: Human immunodeficiency virus 1, subtype A1, MT4; method in brief: as §1
[26] = test system: Human immunodeficiency virus 1; experiment: Antiviral activity against Human immunodeficiency virus 1 subtype F isolate 93BR020 infected in human PBMC cells by cell based assay; details: Human immunodeficiency virus 1, subtype F isolate 93BR020, PBMC
[27] = test system: Human immunodeficiency virus 1; experiment: Antiviral activity against Human immunodeficiency virus 1 subtype G isolate G3 infected in human PBMC cells by cell based assay; details: Human immunodeficiency virus 1, subtype G isolate G3, PBMC
[28] = test system: Human immunodeficiency virus 1; experiment: Antiviral activity against Human immunodeficiency virus 1 subtype BG infected in human MT4 cells assessed as reduction in virus induced cytopathicity; assay type: functional, organism-based; method in brief: as §1
[29] = test system: Human immunodeficiency virus 1; experiment: Antiviral activity against Human immunodeficiency virus 1 subtype AE infected in human MT4 cells assessed as reduction in virus induced cytopathicity; assay type: functional, organism-based; method in brief: as §1
[30] = test system: Human immunodeficiency virus 1; experiment: Antiviral activity against Human immunodeficiency virus 1 subtype E isolate 92TH006 infected in human PBMC cells by cell based assay; details: Human immunodeficiency virus 1, subtype E 92TH006, PBMC
[31] = test system: Human immunodeficiency virus 1; experiment: Antiviral activity against Human immunodeficiency virus 1 subtype F1 infected in human MT4 cells assessed as reduction in virus induced cytopathicity; assay type: functional, organism-based; details: Human immunodeficiency virus 1, subtype F1, MT4; method in brief: as §1
[32] = test system: Human immunodeficiency virus 1; experiment: Antiviral activity against Human immunodeficiency virus 1 subtype AG infected in human MT4 cells assessed as reduction in virus induced cytopathicity; assay type: functional, organism-based; method in brief: as §1
[33] = test system: Human immunodeficiency virus 1; experiment: Antiviral activity against Human immunodeficiency virus 1 subtype C isolate 92BR025 infected in human PBMC cells by cell based assay; details: Human immunodeficiency virus 1, subtype C isolate 92BR025, PBMC
[34] = test system: Human immunodeficiency virus 1; experiment: Antiviral activity against Human immunodeficiency virus 1 subtype D infected in human MT4 cells assessed as reduction in virus induced cytopathicity; assay type: functional, organism-based; method in brief: as §1
[35] = test system: Human immunodeficiency virus 1; experiment: Antiviral activity against Human immunodeficiency virus 1 subtype D isolate 92UG024 infected in human PBMC cells by cell based assay; details: Human immunodeficiency virus 1, subtype D 92UG024, PBMC

## Cc1cc(C#N)cc(C)c1Oc1nc(Nc2ccc(C#N)cc2)nc(N)c1Br [ETRAVIRINE]
[1]
  EC50: 1.01 nM
[2]
  EC50: 1.42 nM
[3]
  EC50: 0.44 nM
[4]
  EC50: 1.06 nM
[5]
  EC50: 1.02 nM
[6]
  EC50: 0.48 nM
[7]
  EC50: 2.73 nM
[8]
  EC50: 149 nM
[9]
  EC50: 0.43 nM
[10]
  EC50: 1.35 nM
MT4
  Activity: > 64 µM
[11]
  EC50: 5670 nM
[12]
  EC50: 0.51 nM
[13]
  EC50: 2.72 nM
[14]
  EC50: 0.52 nM
[15]
  EC50: 1.7 nM
[16]
  EC50: 0.24 nM
[17]
  EC50: 3.47 nM
[18]
  EC50: 0.46 nM
[19]
  EC50: 0.9 nM
[20]
  EC50: 1.45 nM
[21]
  EC50: 16.4 nM
[22]
  EC50: 1.45 nM
[23]
  EC50: 0.21 nM
[24]
  EC50: 52.8 nM
[25]
  EC50: 1.39 nM
[26]
  EC50: 1.08 nM
[27]
  EC50: 0.66 nM
[28]
  EC50: 0.67 nM
[29]
  EC50: 0.65 nM
[30]
  EC50: 0.5 nM
[31]
  EC50: 0.35 nM
[32]
  EC50: 0.46 nM
[33]
  EC50: 1.7 nM
[34]
  EC50: 1.13 nM
[35]
  EC50: 3.18 nM

## Cc1ccnc2c1NC(=O)c1cccnc1N2C1CC1 [NEVIRAPINE]
[7]
  EC50: 34.1 nM
MT4
  Activity: > 32 µM
[11]
  EC50: > 31200 nM
[12]
  EC50: 34.1 nM
[14]
  EC50: < 4.88 nM
[16]
  EC50: 24.6 nM
[25]
  EC50: 9.32 nM
[28]
  EC50: 26 nM
[29]
  EC50: 8.94 nM
[31]
  EC50: 14.9 nM
[32]
  EC50: 14.4 nM
[34]
  EC50: 24.2 nM

From ChEMBL document CHEMBL1240360, “TMC278, a next-generation nonnucleoside reverse transcriptase inhibitor (NNRTI), active against wild-type and NNRTI-resistant HIV-1” (Antimicrob Agents Chemother, 2010)
